Results: ChEMBL document CHEMBL1938284, “Synthesis and biological activity of novel organoselenium derivatives targeting multiple kinases and capable of inhibiting cancer progression to metastases” (Eur J Med Chem, 2012)
Calls of active or inactive are those of the source. The calls are words filed in the database; no cut-off is given here.

Columns and labels:
[1] = target: Tyrosine-protein kinase SYK (Homo sapiens) (UniProt P43405); test: Inhibition of SYK at 1 uM
[2] = target: Epidermal growth factor receptor (Homo sapiens) (UniProt P00533); test: Inhibition of EGFR at 1 uM
Epidermal growth factor receptor (Homo sapiens), sequence (P00533 whole entry): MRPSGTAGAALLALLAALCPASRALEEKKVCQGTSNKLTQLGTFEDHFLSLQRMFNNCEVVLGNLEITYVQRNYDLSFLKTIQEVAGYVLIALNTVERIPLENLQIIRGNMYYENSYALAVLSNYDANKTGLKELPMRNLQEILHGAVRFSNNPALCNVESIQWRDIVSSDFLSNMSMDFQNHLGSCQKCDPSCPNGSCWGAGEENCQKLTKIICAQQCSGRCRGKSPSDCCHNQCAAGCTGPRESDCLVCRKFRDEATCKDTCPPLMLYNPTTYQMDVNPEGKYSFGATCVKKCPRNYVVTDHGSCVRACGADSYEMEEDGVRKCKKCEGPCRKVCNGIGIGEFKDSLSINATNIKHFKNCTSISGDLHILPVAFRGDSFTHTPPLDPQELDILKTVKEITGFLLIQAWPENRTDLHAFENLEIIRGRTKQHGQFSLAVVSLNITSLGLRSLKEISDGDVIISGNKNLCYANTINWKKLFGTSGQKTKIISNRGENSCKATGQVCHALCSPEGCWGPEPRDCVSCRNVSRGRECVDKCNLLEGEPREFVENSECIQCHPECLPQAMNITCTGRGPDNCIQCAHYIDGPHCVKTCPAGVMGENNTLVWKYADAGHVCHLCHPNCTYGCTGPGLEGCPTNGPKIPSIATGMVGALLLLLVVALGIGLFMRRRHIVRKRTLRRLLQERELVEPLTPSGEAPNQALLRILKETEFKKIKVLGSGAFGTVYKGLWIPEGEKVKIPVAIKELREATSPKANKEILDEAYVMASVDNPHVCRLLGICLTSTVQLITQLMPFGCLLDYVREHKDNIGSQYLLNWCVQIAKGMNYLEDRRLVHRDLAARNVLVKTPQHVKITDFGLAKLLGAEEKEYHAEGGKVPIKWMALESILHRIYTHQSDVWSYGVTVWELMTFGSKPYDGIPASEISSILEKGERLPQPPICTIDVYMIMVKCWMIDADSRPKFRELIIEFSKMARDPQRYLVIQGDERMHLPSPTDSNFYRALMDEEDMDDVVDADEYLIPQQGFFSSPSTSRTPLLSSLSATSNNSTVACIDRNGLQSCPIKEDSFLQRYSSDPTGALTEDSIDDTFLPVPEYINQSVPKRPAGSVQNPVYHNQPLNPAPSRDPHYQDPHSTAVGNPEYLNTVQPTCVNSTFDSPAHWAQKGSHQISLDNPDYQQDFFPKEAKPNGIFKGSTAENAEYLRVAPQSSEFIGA

[3] = Antiinvasive activity in human MDA231 cells at 10 uM after 48 hrs by Matrigel matrix assay; format: functional, MDA-MB-231
In short: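 Serum-starved MDA-231 cells (30,000) placed with or without compound (10 μM) in the upper compartment of 8-µm Matrigel-coated Boyden chambers. Lower compartment held DMEM 0.2% BSA with 10% serum. Invasion ran 48 h, then invaded cells were fixed, stained and counted under a 40× objective. DMSO normalized to 0% inhibition. Mean ± SD, five experiments.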

[4] = target: Vascular endothelial growth factor receptor 2 (Homo sapiens) (UniProt P35968); test: Inhibition of VEGFR2 at 1 uM
Vascular endothelial growth factor receptor 2 (Homo sapiens), sequence (P35968 whole entry): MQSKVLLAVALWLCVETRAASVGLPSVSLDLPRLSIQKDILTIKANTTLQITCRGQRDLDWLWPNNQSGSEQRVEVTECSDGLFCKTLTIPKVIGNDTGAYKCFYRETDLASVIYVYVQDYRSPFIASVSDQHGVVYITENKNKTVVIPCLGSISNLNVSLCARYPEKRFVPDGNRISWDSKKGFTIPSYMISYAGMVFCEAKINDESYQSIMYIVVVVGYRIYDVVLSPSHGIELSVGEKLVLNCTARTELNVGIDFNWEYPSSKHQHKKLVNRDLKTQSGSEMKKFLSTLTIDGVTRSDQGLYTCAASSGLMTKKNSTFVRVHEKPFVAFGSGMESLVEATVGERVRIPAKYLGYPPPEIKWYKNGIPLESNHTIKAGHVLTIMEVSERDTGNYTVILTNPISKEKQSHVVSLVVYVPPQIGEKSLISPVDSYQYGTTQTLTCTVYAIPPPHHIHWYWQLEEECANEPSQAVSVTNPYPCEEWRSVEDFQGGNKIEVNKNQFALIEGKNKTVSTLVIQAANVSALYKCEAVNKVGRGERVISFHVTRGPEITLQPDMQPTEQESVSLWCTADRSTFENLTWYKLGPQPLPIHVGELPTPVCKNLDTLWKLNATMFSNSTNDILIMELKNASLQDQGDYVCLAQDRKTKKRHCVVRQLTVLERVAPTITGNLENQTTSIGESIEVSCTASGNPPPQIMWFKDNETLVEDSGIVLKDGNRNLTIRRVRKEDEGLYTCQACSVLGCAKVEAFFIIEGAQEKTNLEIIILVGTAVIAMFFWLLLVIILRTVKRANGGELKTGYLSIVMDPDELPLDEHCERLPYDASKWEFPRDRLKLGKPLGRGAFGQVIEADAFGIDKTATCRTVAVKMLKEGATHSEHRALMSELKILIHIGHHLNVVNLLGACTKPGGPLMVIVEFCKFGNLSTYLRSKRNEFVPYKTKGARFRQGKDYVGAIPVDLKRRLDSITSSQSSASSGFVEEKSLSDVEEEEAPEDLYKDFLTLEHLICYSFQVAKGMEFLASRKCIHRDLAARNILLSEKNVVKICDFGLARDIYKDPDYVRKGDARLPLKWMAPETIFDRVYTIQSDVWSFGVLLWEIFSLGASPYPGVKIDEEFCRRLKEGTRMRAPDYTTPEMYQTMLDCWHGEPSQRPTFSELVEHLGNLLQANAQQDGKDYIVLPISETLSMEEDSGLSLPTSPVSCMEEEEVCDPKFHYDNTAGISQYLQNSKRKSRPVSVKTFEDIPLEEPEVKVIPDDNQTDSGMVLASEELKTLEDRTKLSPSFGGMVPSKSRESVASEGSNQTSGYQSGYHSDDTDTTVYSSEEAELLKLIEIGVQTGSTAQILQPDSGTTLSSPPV

[5] = target: Proto-oncogene tyrosine-protein kinase Src (Homo sapiens) (UniProt P12931); test: Inhibition of SRC at 1 uM
Proto-oncogene tyrosine-protein kinase Src (Homo sapiens), sequence (P12931 2-536 limits assumed): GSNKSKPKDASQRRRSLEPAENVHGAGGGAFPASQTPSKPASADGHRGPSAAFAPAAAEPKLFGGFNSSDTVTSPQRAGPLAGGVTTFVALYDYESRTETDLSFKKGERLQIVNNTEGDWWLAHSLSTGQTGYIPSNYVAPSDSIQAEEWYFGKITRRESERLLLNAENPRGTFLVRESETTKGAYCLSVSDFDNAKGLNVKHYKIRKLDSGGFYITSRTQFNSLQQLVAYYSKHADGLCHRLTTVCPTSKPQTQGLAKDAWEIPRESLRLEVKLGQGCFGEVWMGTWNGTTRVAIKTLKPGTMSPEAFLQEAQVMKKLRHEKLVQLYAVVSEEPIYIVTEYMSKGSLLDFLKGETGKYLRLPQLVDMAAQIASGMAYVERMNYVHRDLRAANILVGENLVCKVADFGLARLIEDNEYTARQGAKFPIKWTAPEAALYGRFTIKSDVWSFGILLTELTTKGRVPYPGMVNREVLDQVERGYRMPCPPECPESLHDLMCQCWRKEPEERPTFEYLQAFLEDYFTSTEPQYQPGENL

[6] = target: T1, Aurora kinase A (Homo sapiens) (UniProt O14965); test: Inhibition of Aurora A at 1 uM
T1 sequence (whole entry): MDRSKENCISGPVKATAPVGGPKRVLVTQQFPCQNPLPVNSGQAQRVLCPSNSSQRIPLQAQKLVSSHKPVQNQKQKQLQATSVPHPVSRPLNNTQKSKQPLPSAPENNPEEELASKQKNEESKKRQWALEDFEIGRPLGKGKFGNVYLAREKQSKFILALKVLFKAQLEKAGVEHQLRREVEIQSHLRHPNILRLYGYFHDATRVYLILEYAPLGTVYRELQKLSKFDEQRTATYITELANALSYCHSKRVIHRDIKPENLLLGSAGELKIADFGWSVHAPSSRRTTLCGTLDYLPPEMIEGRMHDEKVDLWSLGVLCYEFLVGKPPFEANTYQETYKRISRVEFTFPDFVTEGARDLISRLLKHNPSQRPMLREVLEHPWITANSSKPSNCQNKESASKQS

[7] = target: Serine/threonine-protein kinase pim-1 (Homo sapiens) (UniProt P11309); test: Inhibition of PIM1 at 1 uM
[8] = target: Hepatocyte growth factor receptor (Homo sapiens) (UniProt P08581); test: Inhibition of MET at 1 uM
Hepatocyte growth factor receptor (Homo sapiens), sequence (P08581 whole entry): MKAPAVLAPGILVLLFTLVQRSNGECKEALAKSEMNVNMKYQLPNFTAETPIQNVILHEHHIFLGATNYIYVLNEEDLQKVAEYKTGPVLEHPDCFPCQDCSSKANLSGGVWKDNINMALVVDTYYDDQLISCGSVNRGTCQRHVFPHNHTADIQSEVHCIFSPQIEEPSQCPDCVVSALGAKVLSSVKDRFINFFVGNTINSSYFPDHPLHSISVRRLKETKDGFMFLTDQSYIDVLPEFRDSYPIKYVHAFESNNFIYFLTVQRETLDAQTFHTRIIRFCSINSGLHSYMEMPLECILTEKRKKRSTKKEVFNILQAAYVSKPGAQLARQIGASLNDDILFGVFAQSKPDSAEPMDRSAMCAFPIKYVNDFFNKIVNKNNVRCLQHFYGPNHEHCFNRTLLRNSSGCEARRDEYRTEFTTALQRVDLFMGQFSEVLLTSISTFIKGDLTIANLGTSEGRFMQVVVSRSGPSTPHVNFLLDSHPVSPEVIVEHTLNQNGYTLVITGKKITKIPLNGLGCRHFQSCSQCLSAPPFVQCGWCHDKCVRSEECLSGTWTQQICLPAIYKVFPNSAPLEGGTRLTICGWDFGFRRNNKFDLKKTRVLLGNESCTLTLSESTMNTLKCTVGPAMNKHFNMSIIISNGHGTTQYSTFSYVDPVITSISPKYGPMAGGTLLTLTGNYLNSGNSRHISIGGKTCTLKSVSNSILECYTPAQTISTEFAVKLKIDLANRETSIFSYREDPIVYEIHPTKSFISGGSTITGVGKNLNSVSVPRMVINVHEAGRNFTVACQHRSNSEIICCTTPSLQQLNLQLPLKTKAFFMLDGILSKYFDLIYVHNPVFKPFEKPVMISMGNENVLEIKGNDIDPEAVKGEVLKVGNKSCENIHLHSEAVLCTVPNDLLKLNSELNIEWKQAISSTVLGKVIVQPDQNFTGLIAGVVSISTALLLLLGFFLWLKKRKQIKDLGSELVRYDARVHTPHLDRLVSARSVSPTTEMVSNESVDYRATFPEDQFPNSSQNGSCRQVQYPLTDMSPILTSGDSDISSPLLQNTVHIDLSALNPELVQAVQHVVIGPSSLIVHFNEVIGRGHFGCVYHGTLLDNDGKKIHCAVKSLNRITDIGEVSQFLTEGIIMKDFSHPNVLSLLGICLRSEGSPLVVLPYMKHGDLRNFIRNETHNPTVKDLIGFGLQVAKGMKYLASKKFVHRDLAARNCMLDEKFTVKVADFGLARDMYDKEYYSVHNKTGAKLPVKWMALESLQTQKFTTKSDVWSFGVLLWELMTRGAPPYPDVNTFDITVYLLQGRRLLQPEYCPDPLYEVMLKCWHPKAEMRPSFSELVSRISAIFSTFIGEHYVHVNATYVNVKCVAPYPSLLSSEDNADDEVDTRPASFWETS

MDA-MB-231 = test: Cytotoxicity against human MDA231 cells at 10 uM; format: functional, cell-based
[9] = target: Insulin-like growth factor 1 receptor (Homo sapiens) (UniProt P08069); test: Inhibition of IGF1R at 1 uM
MDA231 = test: Inhibition of lipoxygenase in human MDA231 cells; format: cell-based
[10] = target: T2, Serine/threonine-protein kinase PLK4 (Homo sapiens) (UniProt O00444); test: Inhibition of PLK4 at 1 uM
T2 sequence (whole entry): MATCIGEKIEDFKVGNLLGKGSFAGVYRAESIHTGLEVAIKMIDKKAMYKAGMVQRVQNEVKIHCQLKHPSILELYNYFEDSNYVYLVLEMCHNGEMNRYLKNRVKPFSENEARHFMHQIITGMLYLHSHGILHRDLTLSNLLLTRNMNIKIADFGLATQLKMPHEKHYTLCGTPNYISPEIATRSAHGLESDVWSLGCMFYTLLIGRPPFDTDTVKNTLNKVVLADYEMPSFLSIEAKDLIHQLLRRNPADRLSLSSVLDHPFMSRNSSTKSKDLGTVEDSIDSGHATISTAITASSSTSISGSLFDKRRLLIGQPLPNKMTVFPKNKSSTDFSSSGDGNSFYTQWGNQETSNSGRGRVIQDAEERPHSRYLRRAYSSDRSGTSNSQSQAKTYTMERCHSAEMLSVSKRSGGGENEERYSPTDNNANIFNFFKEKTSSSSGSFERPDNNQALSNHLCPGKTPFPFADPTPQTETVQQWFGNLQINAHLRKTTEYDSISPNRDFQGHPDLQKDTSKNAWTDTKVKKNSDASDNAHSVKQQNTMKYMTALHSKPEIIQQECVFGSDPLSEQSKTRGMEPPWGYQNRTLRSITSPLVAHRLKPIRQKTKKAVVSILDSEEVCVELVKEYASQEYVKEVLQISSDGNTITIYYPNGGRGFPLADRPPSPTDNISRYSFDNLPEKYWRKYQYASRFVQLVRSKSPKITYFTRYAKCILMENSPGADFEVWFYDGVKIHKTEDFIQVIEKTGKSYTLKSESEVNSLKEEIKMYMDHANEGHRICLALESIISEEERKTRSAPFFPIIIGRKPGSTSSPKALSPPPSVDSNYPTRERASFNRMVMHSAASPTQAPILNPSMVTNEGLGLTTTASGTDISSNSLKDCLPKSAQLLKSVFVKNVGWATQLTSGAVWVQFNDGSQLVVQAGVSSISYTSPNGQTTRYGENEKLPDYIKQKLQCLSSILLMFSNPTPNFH

[11] = target: Receptor tyrosine-protein kinase erbB-2 (Homo sapiens) (UniProt P04626); test: Inhibition of HER2 at 1 uM
[12] = target: Ribosomal protein S6 kinase alpha-4 (Homo sapiens) (UniProt O75676); test: Inhibition of RPS6KA4 at 1 uM
[13] = target: Protein kinase C alpha type (Homo sapiens, UniProt P17252); test: Inhibition of PKCalpha at 1 uM
[14] = target: T3, Inhibitor of nuclear factor kappa-B kinase subunit epsilon (Homo sapiens) (UniProt Q14164); test: Inhibition of IKKepsilon at 1 uM
T3 sequence (whole entry): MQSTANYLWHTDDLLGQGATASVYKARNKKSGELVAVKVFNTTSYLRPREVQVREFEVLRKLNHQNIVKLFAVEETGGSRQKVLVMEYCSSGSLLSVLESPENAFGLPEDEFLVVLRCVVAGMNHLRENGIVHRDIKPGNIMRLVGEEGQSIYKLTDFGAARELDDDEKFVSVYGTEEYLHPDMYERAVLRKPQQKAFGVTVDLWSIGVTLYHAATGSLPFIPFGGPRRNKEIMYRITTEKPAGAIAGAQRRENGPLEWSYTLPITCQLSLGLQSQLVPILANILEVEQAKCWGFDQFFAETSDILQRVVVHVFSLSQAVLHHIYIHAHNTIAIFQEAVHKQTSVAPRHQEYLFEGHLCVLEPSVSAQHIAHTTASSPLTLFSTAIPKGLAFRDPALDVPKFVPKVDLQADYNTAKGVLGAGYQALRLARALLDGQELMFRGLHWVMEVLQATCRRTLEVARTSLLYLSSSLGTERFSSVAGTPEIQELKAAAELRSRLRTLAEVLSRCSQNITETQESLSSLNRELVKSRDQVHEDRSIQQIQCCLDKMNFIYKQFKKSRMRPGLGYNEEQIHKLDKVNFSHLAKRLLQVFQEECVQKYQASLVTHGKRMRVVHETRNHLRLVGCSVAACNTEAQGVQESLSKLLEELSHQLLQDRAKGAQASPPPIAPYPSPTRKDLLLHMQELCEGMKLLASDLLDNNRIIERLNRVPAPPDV

[15] = target: Serine/threonine-protein kinase PAK 1 (Homo sapiens) (UniProt Q13153); test: Inhibition of PAK1 at 1 uM
Serine/threonine-protein kinase PAK 1 (Homo sapiens), sequence (Q13153 whole entry): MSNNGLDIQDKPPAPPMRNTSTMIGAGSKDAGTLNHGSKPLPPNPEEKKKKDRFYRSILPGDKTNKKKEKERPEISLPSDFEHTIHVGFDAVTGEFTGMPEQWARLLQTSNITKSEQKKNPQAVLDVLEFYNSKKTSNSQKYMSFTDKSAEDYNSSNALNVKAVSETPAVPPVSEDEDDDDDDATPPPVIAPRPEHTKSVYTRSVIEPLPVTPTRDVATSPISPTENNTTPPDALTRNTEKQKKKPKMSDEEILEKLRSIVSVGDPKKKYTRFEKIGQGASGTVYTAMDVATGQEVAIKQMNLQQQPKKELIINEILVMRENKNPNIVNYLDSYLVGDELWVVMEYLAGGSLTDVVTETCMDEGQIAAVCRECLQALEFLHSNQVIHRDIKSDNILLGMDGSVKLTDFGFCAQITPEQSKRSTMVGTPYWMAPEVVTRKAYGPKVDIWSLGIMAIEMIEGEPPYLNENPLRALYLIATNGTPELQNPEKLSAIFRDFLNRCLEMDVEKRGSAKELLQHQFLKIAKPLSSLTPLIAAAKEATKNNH

SMILES | inhibition [1] [%] | inhibition [2] [%] | Activity [3] [%] | inhibition [4] [%] | inhibition [5] [%] | inhibition [6] [%] | inhibition [7] [%] | inhibition [8] [%] | Activity (MDA-MB-231) | inhibition [9] [%] | inhibition (MDA231) | inhibition [10] [%] | inhibition [11] [%] | inhibition [12] [%] | inhibition [13] [%] | inhibition [14] [%] | inhibition [15] [%]
CC(=O)OC[C@H]1O[C@@H](O[C@H]2[C@H](OC(C)=O)[C@@H](OC(C)=O)[C@H](n3[se]c4ccccc4c3=O)O[C@@H]2COC(C)=O)[C@H](OC(C)=O)[C@@H](OC(C)=O)[C@H]1OC(C)=O | 0 | 0 | 50 | 0 | 0 | 0 | 0 | 0 | inactive | 1 | inactive | 0 | 0 | 0 | 95 | 0 | 0
O=c1c2ccccc2[se]n1-c1ccccc1 [EBSELEN] | 0 | 0 | – | 0 | 0 | 0 | 0 | 0 | – | 0 | – | 0 | 0 | 0 | 25 | 0 | 0
CC(=O)OC[C@H]1O[C@@H](NC(=O)CCCn2[se]c3ccccc3c2=O)[C@H](OC(C)=O)[C@@H](OC(C)=O)[C@@H]1OC(C)=O | 0 | 0 | 50 | 0 | 0 | 0 | 0 | 0 | inactive | 0 | inactive | 0 | 0 | 0 | 77 | 0 | 0
O=C(CCCn1[se]c2ccccc2c1=O)N[C@@H]1O[C@H](CO)[C@@H](O)[C@H](O)[C@H]1O | 0 | 0 | 50 | 0 | 0 | 0 | 0 | 0 | inactive | 0 | inactive | 0 | 0 | 0 | 74 | 0 | 0
